Experimental data as given in ChEMBL document CHEMBL1145212, “Fluorinated diaryl sulfides as serotonin transporter ligands: synthesis, structure-activity relationship study, and in vivo evaluation of fluorine-18-labeled compounds as PET imaging agents” (J Med Chem, 2005).

Tests used:
[1] = test system: Rattus norvegicus; test: Biodistribution of [18F]AFA in rat hypothalamus at 10 min postinjection in vivo; assay type: ADME, organism-based
Summary of the method: (§1)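 Male Sprague-Dawley rats, three per time point, received the F-18 radioligand in saline (~20 µCi per rat at injection) by tail vein. Under CO2 anesthesia they were decapitated at 10, 30, 60, 90 or 120 min. Blood and dissected brain regions were weighed and gamma counted. Activity was decay-corrected, and injected dose was corrected for tail residual activity. Uptake was expressed as %ID/g versus injectate standards, mean ± SD.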

[2] = test system: Rattus norvegicus; test: Biodistribution of [18F]AFA in rat thalamus at 30 min postinjection in vivo; assay type: ADME, organism-based; details: 0.5 h
Summary of the method: (§2)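 Male Sprague-Dawley rats, three per group, received ~20 µCi of the F-18 radioligand in saline by tail-vein injection. Rats were anesthetized with CO2 and decapitated at 10, 30, 60, 90 or 120 min. Blood and brain regions were weighed and gamma-counted. %ID/g was decay- and tail-residual-corrected against F-18 standards made from the injectate and reported as mean ± SD.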

[3] = test system: Rattus norvegicus; test: Biodistribution of [18F]AFA in rat frontal cortex at 60 min postinjection in vivo; assay type: ADME, organism-based; details: 1 h; summary of the method: as §1
[4] = test system: Rattus norvegicus; test: Biodistribution of [18F]AFA in rat cerebellum at 90 min postinjection in vivo; assay type: ADME, organism-based; details: 1.5 h; summary of the method: as §1
[5] = test system: Rattus norvegicus; test: Biodistribution of [18F]AFA in rat blood at 120 min postinjection in vivo; assay type: ADME, organism-based; details: 2 h; summary of the method: as §1
[6] = organism: Rattus norvegicus; test: Specific binding of [18F]AFA in thalamus of rat pretreated with compound 7c; n=3; assay type: functional
[7] = test system: Rattus norvegicus; test: Biodistribution of [18F]AFA in rat striatum at 10 min postinjection in vivo; assay type: ADME, organism-based; summary of the method: as §1
[8] = test system: Rattus norvegicus; test: Biodistribution of [18F]AFA in rat hippocampus at 10 min postinjection in vivo; assay type: ADME, organism-based; summary of the method: as §1
[9] = test system: Rattus norvegicus; test: Biodistribution of [18F]AFA in rat blood at 90 min postinjection in vivo; assay type: ADME, organism-based; details: 1.5 h; summary of the method: as §1
[10] = test system: Rattus norvegicus; test: Biodistribution of [18F]AFA in rat cerebellum at 10 min postinjection in vivo; assay type: ADME, organism-based; summary of the method: as §1
[11] = test system: Rattus norvegicus; test: Biodistribution of [18F]AFA in rat thalamus at 10 min postinjection in vivo; assay type: ADME, organism-based; summary of the method: as §2
[12] = test system: Rattus norvegicus; test: Biodistribution of [18F]-AFA in rat hypothalamus at 60 min postinjection in vivo; assay type: ADME, organism-based; details: 1 h; summary of the method: as §1
[13] = organism: Rattus norvegicus; test: Specific binding of [18F]AFA in striatum of rat pretreated with compound 7c; n=3; assay type: functional
[14] = test system: Rattus norvegicus; test: Biodistribution of [18F]AFA in rat hippocampus at 30 min postinjection in vivo; assay type: ADME, organism-based; details: 0.5 h; summary of the method: as §1
[15] = test system: Rattus norvegicus; test: Biodistribution of [18F]AFA in rat striatum 60 min postinjection in vivo; assay type: ADME, organism-based; details: 1 h; summary of the method: as §1
[16] = test system: Rattus norvegicus; test: Biodistribution of [18F]AFA in rat hypothalamus at 30 min postinjection in vivo; assay type: ADME, organism-based; details: 0.5 h; summary of the method: as §1
[17] = test system: Rattus norvegicus; test: Biodistribution of [18F]AFA in rat blood at 30 min postinjection in vivo; assay type: ADME, organism-based; details: 0.5 h; summary of the method: as §1
[18] = test system: Rattus norvegicus; test: Biodistribution of [18F]AFA in rat thalamus at 90 min postinjection in vivo; assay type: ADME, organism-based; details: 1.5 h; summary of the method: as §2
[19] = test system: Rattus norvegicus; test: Biodistribution of [18F]AFA in rat striatum at 90 min postinjection in vivo; assay type: ADME, organism-based; details: 1.5 h; summary of the method: as §2
[20] = test system: Rattus norvegicus; test: Biodistribution of [18F]AFA in rat blood at 60 min postinjection in vivo; assay type: ADME, organism-based; details: 1 h; summary of the method: as §1
[21] = organism: Rattus norvegicus; test: Specific binding of [18F]AFA in hippocampus of rat pretreated with compound 7c; n=3; assay type: functional
[22] = test system: Rattus norvegicus; test: Biodistribution of [18F]AFA in rat frontal cortex at 120 min postinjection in vivo; assay type: ADME, organism-based; details: 2 h; summary of the method: as §1
[23] = test system: Rattus norvegicus; test: Biodistribution of [18F]AFA in rat cerebellum at 30 min postinjection in vivo; assay type: ADME, organism-based; details: 0.5 h; summary of the method: as §1
[24] = test system: Rattus norvegicus; test: Biodistribution of [18F]AFA in rat frontal cortex at 90 min postinjection in vivo; assay type: ADME, organism-based; details: 1.5 h; summary of the method: as §1
[25] = test system: Rattus norvegicus; test: Biodistribution of [18F]AFA in rat cerebellum at 60 min postinjection in vivo; assay type: ADME, organism-based; details: 1 h; summary of the method: as §1
[26] = test system: Rattus norvegicus; test: Biodistribution of [18F]AFA in rat hippocampus at 60 min postinjection in vivo; assay type: ADME, organism-based; details: 1 h; summary of the method: as §1
[27] = test system: Rattus norvegicus; test: Biodistribution of [18F]AFA in rat hippocampus at 90 min postinjection in vivo; assay type: ADME, organism-based; details: 1.5 h; summary of the method: as §1
[28] = test system: Rattus norvegicus; test: Biodistribution of [18F]AFA in rat thalamus at 60 min postinjection in vivo; assay type: ADME, organism-based; details: 1 h; summary of the method: as §2
[29] = test system: Rattus norvegicus; test: Biodistribution of [18F]-AFA in rat thalamus at 120 min postinjection in vivo; assay type: ADME, organism-based; details: 2 h; summary of the method: as §1
[30] = test system: Rattus norvegicus; test: Biodistribution of [18F]AFA in rat striatum at 120 min postinjection in vivo; assay type: ADME, organism-based; details: 2 h; summary of the method: as §1
[31] = test system: Rattus norvegicus; test: Biodistribution of [18F]AFA in rat frontal cortex at 10 min postinjection in vivo; assay type: ADME, organism-based; summary of the method: as §1
[32] = test system: Rattus norvegicus; test: Biodistribution of [18F]AFA in rat frontal cortex at 30 min postinjection in vivo; assay type: ADME, organism-based; details: 0.5 h; summary of the method: as §1
[33] = test system: Rattus norvegicus; test: Biodistribution of [18F]AFA in rat hypothalamus at 90 min postinjection in vivo; assay type: ADME, organism-based; details: 1.5 h; summary of the method: as §1
[34] = organism: Rattus norvegicus; test: Specific binding of [18F]AFA in frontal cortex of rat pretreated with compound 7c; n=3; assay type: functional
[35] = test system: Rattus norvegicus; test: Biodistribution of [18F]AFA in rat hippocampus at 120 min postinjection in vivo; assay type: ADME, organism-based; details: 2 h; summary of the method: as §1
[36] = test system: Rattus norvegicus; test: Biodistribution of [18F]AFA in rat striatum at 30 min postinjection in vivo; assay type: ADME, organism-based; details: 0.5 h; summary of the method: as §1
[37] = test system: Rattus norvegicus; test: Biodistribution of [18F]AFA in rat blood at 10 min postinjection in vivo; assay type: ADME, organism-based; summary of the method: as §1
[38] = test system: Rattus norvegicus; test: Biodistribution of [18F]AFA in rat cerebellum at 120 min postinjection in vivo; assay type: ADME, organism-based; details: 2 h; summary of the method: as §1
[39] = organism: Rattus norvegicus; test: Specific binding of [18F]AFA in hypothalamus of rat pretreated with compound 7c; n=3; assay type: functional
[40] = test system: Rattus norvegicus; test: Biodistribution of [18F]AFA in rat hypothalamus at 120 min postinjection in vivo; assay type: ADME, organism-based; details: 2 h; summary of the method: as §1

- Biodistribution [1]: 0.73 %ID/g
- Biodistribution [2]: 0.69 %ID/g
- Biodistribution [3]: 0.28 %ID/g
- Biodistribution [4]: 0.04 %ID/g
- Biodistribution [5]: 0.07 %ID/g
- Biodistribution [7]: 0.65 %ID/g
- Biodistribution [8]: 0.54 %ID/g
- Biodistribution [9]: 0.08 %ID/g
- Biodistribution [10]: 0.38 %ID/g
- Biodistribution [11]: 0.72 %ID/g
- Biodistribution [12]: 0.38 %ID/g
- Biodistribution [14]: 0.48 %ID/g
- Biodistribution [15]: 0.26 %ID/g
- Biodistribution [16]: 0.66 %ID/g
- Biodistribution [17]: 0.16 %ID/g
- Biodistribution [18]: 0.23 %ID/g
- Biodistribution [19]: 0.19 %ID/g
- Biodistribution [20]: 0.08 %ID/g
- Biodistribution [22]: 0.11 %ID/g
- Biodistribution [23]: 0.2 %ID/g
- Biodistribution [24]: 0.2 %ID/g
- Biodistribution [25]: 0.07 %ID/g
- Biodistribution [26]: 0.23 %ID/g
- Biodistribution [27]: 0.18 %ID/g
- Biodistribution [28]: 0.34 %ID/g
- Biodistribution [29]: 0.16 %ID/g
- Biodistribution [30]: 0.11 %ID/g
- Biodistribution [31]: 0.81 %ID/g
- Biodistribution [32]: 0.65 %ID/g
- Biodistribution [33]: 0.3 %ID/g
- Biodistribution [35]: 0.1 %ID/g
- Biodistribution [36]: 0.58 %ID/g
- Biodistribution [37]: 0.27 %ID/g
- Biodistribution [38]: 0.04 %ID/g
- Biodistribution [40]: 0.17 %ID/g
Compound: CN(C)Cc1ccccc1Sc1ccc([18F])cc1N
- Specific binding [6]: 0.81 %ID/g
- Specific binding [13]: 0.37 %ID/g
- Specific binding [21]: 0.55 %ID/g
- Specific binding [34]: 0.53 %ID/g
- Specific binding [39]: 0.62 %ID/g
